{
  "source": "ChEMBL document CHEMBL1138284",
  "about": "“Malaria causal prophylactic activity of imidazolidinedione derivatives” (J Med Chem, 2007)",
  "key": {"Plasmodium berghei": {"test_system": "Plasmodium berghei", "test": "Antimalarial activity against Plasmodium berghei infected mice (Mus musculus)", "format": "functional, organism-based"}, "Plasmodium falciparum [1]": {"test_system": "Plasmodium falciparum", "test": "Antimalarial activity against pyrimethamine-sensitive Plasmodium falciparum D6", "format": "functional, organism-based"}, "Plasmodium falciparum [2]": {"test_system": "Plasmodium falciparum", "test": "Antimalarial activity against pyrimethamine-resistant Plasmodium falciparum W2", "format": "functional, organism-based"}, "Plasmodium yoelii [3]": {"test_system": "Plasmodium yoelii", "test": "Protection against Plasmodium yoelii sporozoite infected mice (Mus musculus) as minimal active peroral dose", "format": "functional", "summary_of_the_method": "(§1)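 Mice challenged with Plasmodium yoelii sporozoites received a single oral dose of the test compound. Protection was scored at day 6 as the number of parasite-free mice out of 5 per dose group. The minimum active dose was taken as the lowest dose giving activity.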"}, "[4]": {"test": "Metabolic stability assessed as half life in human liver microsomes"}, "Plasmodium yoelii [5]": {"test_system": "Plasmodium yoelii", "test": "Protection against Plasmodium yoelii sporozoite infected mice (Mus musculus) at 40 mg/kg peroral dose", "format": "functional, organism-based", "set-up": "dose 40 mg/kg", "summary_of_the_method": "as §1"}, "[6]": {"test": "Metabolic stability assessed as half life in mouse liver microsomes"}, "Plasmodium yoelii [7]": {"test_system": "Plasmodium yoelii", "test": "Protection against Plasmodium yoelii sporozoite infected mice (Mus musculus) at 160 mg/kg peroral dose", "format": "functional, organism-based", "set-up": "dose 160 mg/kg", "summary_of_the_method": "as §1"}, "Plasmodium yoelii [8]": {"test_system": "Plasmodium yoelii", "test": "Protection against Plasmodium yoelii sporozoite infected mice (Mus musculus) as minimal active perorally daily dose over 3 days", "format": "functional", "summary_of_the_method": "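Mice were challenged with P. yoelii sporozoites and dosed orally once daily for 3 consecutive days (days −1, 0, +1), starting the day before challenge. Protection was scored at day 6 as protected mice out of 5 per dose. The minimum active dose was taken from the dose series.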"}, "Plasmodium cynomolgi": {"test_system": "Plasmodium cynomolgi", "test": "Prophylactic parasite potency against Plasmodium cynomolgi sporozoite challenged rhesus monkey at 30 mg/kg/day Intramuscular dose for 3 days", "format": "functional", "summary_of_the_method": "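Rhesus monkeys were inoculated with P. cynomolgi sporozoites and given 30 mg/kg IM once daily for 3 days, starting the day before inoculation; two monkeys per group, with untreated controls. Blood smears were taken daily from day 6 for 21 days, then 3×/week for 4 weeks, then 2×/week to 100 days after the last dose. Patency was the first smear-positive day.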"}, "Plasmodium yoelii [9]": {"test_system": "Plasmodium yoelii", "test": "Protection against Plasmodium yoelii sporozoite infected mice (Mus musculus) at 120 mg/kg peroral dose", "format": "functional, organism-based", "set-up": "dose 120 mg/kg"}, "Plasmodium yoelii [10]": {"test_system": "Plasmodium yoelii", "test": "Protection against Plasmodium yoelii sporozoite infected mice (Mus musculus) at 480 mg/kg peroral dose", "format": "functional, organism-based", "set-up": "dose 480 mg/kg"}, "[11]": {"test": "Half life in iv dosed rat plasma", "format": "ADME, organism-based"}, "Plasmodium yoelii [12]": {"test_system": "Plasmodium yoelii", "test": "Protection against Plasmodium yoelii sporozoite infection in mice (Mus musculus) at 10 mg/kg peroral dose", "format": "functional, organism-based", "set-up": "dose 10 mg/kg", "summary_of_the_method": "as §1"}},
  "note": "Calls of active or inactive are those of the source. No cut-off for these calls is given here.",
  "data": [
    {"compound": "CCCc1nc(Nc2ccc(Cl)c(Cl)c2)nc(NC(C)C)n1", "values": [
      {"measurement": "Activity", "setting": "Plasmodium berghei", "value": "inactive"},
      {"measurement": "Activity", "setting": "Plasmodium falciparum [1]", "value": "inactive"},
      {"measurement": "Activity", "setting": "Plasmodium falciparum [2]", "value": "inactive"}
    ]},
    {"compound": "CC(C)N/C(=N/C1=NC(=O)C(=O)N1c1ccc(Cl)c(Cl)c1)NC(=O)C(C)C", "values": [
      {"measurement": "Activity", "setting": "Plasmodium yoelii [3]", "value": "<10", "unit": "mg/kg"},
      {"measurement": "half-life", "setting": "[4]; liver microsomes", "value": "< 10", "unit": "min"},
      {"measurement": "Activity", "setting": "Plasmodium yoelii [5]", "value": "Active"},
      {"measurement": "half-life", "setting": "[6]; liver microsomes", "value": "< 10", "unit": "min"},
      {"measurement": "Activity", "setting": "Plasmodium yoelii [7]", "value": "Active"}
    ]},
    {"compound": "CC(C)N1C(=O)C(=O)N=C1/N=C(/NC(=O)C(C)(C)C)Nc1ccc(Cl)c(Cl)c1", "values": [
      {"measurement": "Activity", "setting": "Plasmodium yoelii [8]", "value": ">480", "unit": "mg/kg"},
      {"measurement": "Activity", "setting": "Plasmodium yoelii [3]", "value": ">160", "unit": "mg/kg"},
      {"measurement": "half-life", "setting": "[4]; microsomes", "value": "> 60", "unit": "min"},
      {"measurement": "Activity", "setting": "Plasmodium cynomolgi", "value": 40, "unit": "days"},
      {"measurement": "Activity", "setting": "Plasmodium yoelii [9]", "value": "inactive"},
      {"measurement": "Activity", "setting": "Plasmodium yoelii [10]", "value": "inactive"},
      {"measurement": "half-life", "setting": "[6]; microsomes", "value": "> 60", "unit": "min"}
    ]},
    {"compound": "CCC(CC)C(=O)N/C(=N\\C1=NC(=O)C(=O)N1c1ccc(Cl)c(Cl)c1)NC(C)C", "values": [
      {"measurement": "Activity", "setting": "Plasmodium yoelii [3]", "value": "<10", "unit": "mg/kg"},
      {"measurement": "half-life", "setting": "[4]; liver microsomes", "value": "< 10", "unit": "min"},
      {"measurement": "Activity", "setting": "Plasmodium cynomolgi", "value": 15, "unit": "days"},
      {"measurement": "half-life", "setting": "[11]", "value": "< 10", "unit": "min"},
      {"measurement": "half-life", "setting": "[6]; liver microsomes", "value": "< 10", "unit": "min"},
      {"measurement": "Activity", "setting": "Plasmodium yoelii [7]", "value": "Active"}
    ]},
    {"compound": "CCC(CC)C(=O)N/C(=N/C1=NC(=O)C(=O)N1C(C)C)Nc1ccc(Cl)c(Cl)c1", "values": [
      {"measurement": "Activity", "setting": "Plasmodium yoelii [8]", "value": 7.5, "unit": "mg/kg"},
      {"measurement": "Activity", "setting": "Plasmodium yoelii [3]", "value": ">160", "unit": "mg/kg"},
      {"measurement": "half-life", "setting": "[4]; liver microsomes", "value": "> 60", "unit": "min"},
      {"measurement": "Activity", "setting": "Plasmodium cynomolgi", "value": 17, "unit": "days"},
      {"measurement": "half-life", "setting": "[6]; liver microsomes", "value": "> 60", "unit": "min"}
    ]},
    {"compound": "CC(C)C(=O)N/C(=N/C1=NC(=O)C(=O)N1C(C)C)Nc1ccc(Cl)c(Cl)c1", "values": [
      {"measurement": "Activity", "setting": "Plasmodium yoelii [8]", "value": "<30", "unit": "mg/kg"},
      {"measurement": "Activity", "setting": "Plasmodium yoelii [3]", "value": ">160", "unit": "mg/kg"}
    ]},
    {"compound": "CC(C)Nc1nc(Nc2ccc(Cl)c(Cl)c2)nc(C(C)C)n1", "values": [
      {"measurement": "Activity", "setting": "Plasmodium berghei", "value": "inactive"},
      {"measurement": "Activity", "setting": "Plasmodium falciparum [1]", "value": "inactive"},
      {"measurement": "Activity", "setting": "Plasmodium falciparum [2]", "value": "inactive"}
    ]},
    {"compound": "CC(C)N1C(=O)C(=O)N=C1N/C(=N\\C(=O)OC(C)(C)C)Nc1ccc(Cl)c(Cl)c1", "values": [
      {"measurement": "Activity", "setting": "Plasmodium cynomolgi", "value": 68, "unit": "days"}
    ]},
    {"compound": "CCC(CC)c1nc(Nc2ccc(Cl)c(Cl)c2)nc(NC(C)C)n1", "values": [
      {"measurement": "half-life", "setting": "[4]; liver microsomes", "value": "> 60", "unit": "min"},
      {"measurement": "Activity", "setting": "Plasmodium berghei", "value": "inactive"},
      {"measurement": "half-life", "setting": "[6]; liver microsomes", "value": "> 60", "unit": "min"},
      {"measurement": "Activity", "setting": "Plasmodium falciparum [1]", "value": "inactive"},
      {"measurement": "Activity", "setting": "Plasmodium falciparum [2]", "value": "inactive"}
    ]},
    {"compound": "CCCC(=O)N/C(=N\\C1=NC(=O)C(=O)N1c1ccc(Cl)c(Cl)c1)NC(C)C", "values": [
      {"measurement": "Activity", "setting": "Plasmodium yoelii [3]", "value": "<10", "unit": "mg/kg"},
      {"measurement": "half-life", "setting": "[4]; liver microsomes", "value": "< 10", "unit": "min"},
      {"measurement": "Activity", "setting": "Plasmodium yoelii [12]", "value": "Active"},
      {"measurement": "Activity", "setting": "Plasmodium yoelii [5]", "value": "Active"},
      {"measurement": "half-life", "setting": "[6]; liver microsomes", "value": "< 10", "unit": "min"},
      {"measurement": "Activity", "setting": "Plasmodium yoelii [7]", "value": "Active"}
    ]}
  ]
}
